Measurements gathered from unrelated publications.
Target: Serine/threonine-protein kinase 24 (STK24, Homo sapiens, UniProt Q9Y6E0)

O=C1Nc2ccc(Cl)cc2C1=Cc1cc(Cl)c(O)c(Cl)c1
remaining signal (cell-free assay; 0.5 µM): 104%

O=C(Nc1ccc(Oc2ccc(F)cc2)cc1)N1CCc2ncccc2[C@H]1c1ccc(F)cc1
remaining binding (cell-free assay, competition with immobilised ligand; 1 µM): 93%

Cc1ccc(C(=O)Nc2ccc(CN3CCN(C)CC3)c(C(F)(F)F)c2)cc1C#Cc1cnc2cccnn12
remaining activity (enzyme activity, inhibitor; 23.5 nM): 88%

CCN(CC)CCNC(=O)c1c(C)[nH]c(/C=C2\C(=O)Nc3ccc(F)cc32)c1C
remaining signal (cell-free assay; 0.5 µM): 39.7%

N#CC1(c2ccccn2)CCN(Cc2cc(C(=O)N3CCCC3)c(=O)n3ccccc23)CC1
remaining binding (cell-free assay, competition with immobilised ligand; 1 µM): 87%

CNC(=O)c1cc(Oc2ccc(NC(=O)Nc3ccc(Cl)c(C(F)(F)F)c3)cc2)ccn1
inhibition (enzyme activity, inhibitor; 10 µM): -46%

N#CCCc1ccc2c(c1)-c1[nH]c3ccc([N+](=O)[O-])cc3c1CC(=O)N2
remaining signal (cell-free assay; 0.5 µM): 57.7%

COc1cc2ncnc(Nc3ccc(Oc4ccccc4)cc3C)c2cc1OC
inhibition (enzyme activity, inhibitor; 1 µM): 9%

COc1cc(/C=C/C(=O)CC(=O)/C=C/c2ccc(O)c(OC)c2)ccc1O
activity vs control (enzyme activity, inhibitor; 1 µM): 91%

COc1cc(Nc2cnc(C#N)c(O[C@H](C)CN(C)C)n2)ncc1-c1cnn(C)c1
remaining activity (enzyme activity, inhibitor, radiometric; 1 µM): 89%

CCCS(=O)(=O)Nc1ccc(F)c(C(=O)c2c[nH]c3ncc(-c4ccc(Cl)cc4)cc23)c1F
inhibition (enzyme activity, inhibitor; 1 µM): < 20%

CN(c1nccc(-c2cnn3ncccc23)n1)C1CC1
remaining signal (cell-free assay; 1 µM): 100%

Cn1c2c(c3ccc(Cl)c(Cl)c31)C(C#N)C1(CCCC1)NC2=O (stereo not shown)
ΔTm (thermal stability, DSF; 10 µM): 0.8 °C

CCCCNc1ncc2c(-c3ccc(F)cc3)nn(C[C@H]3CC[C@H](N)CC3)c2n1
inhibition (target engagement in cells, inhibitor, chemoproteomics; 20 mM): 8.3%

CCN1CCN(Cc2ccc(NC(=O)c3ccc(C)c(Oc4ccnc5[nH]ccc45)c3)cc2C(F)(F)F)CC1
inhibition (target engagement in cells, inhibitor, chemoproteomics; Huh-7; 1 µM): -56%

COc1cc(Cl)c(C(=O)N[C@@H](CN[C@H]2CC[C@@H](N)CC2)Cc2ccc(C#N)cc2)cc1-c1ccc(CN[C@H](C)c2ccc(C)cc2)o1
remaining activity (enzyme activity, inhibitor; 1 µM): 96%

CCOCCn1cc(C(=O)Nc2ccc(-n3nc(-c4cccnc4)cc3C(F)(F)F)cn2)ccc1=O
remaining binding (cell-free assay, competition with immobilised ligand; 1 µM): 100%

CCN1CCN(Cc2ccc(NC(=O)c3ccc(C)c(/C=C/c4cnc5[nH]ccc5c4OC)c3)cc2C(F)(F)F)CC1
inhibition (target engagement in cells, inhibitor, chemoproteomics; A-375; 50 nM): -17%

C[C@@H]1CN(c2cc(-c3nn(C)c4ccc(OC5(C)CC5)cc34)ncn2)C[C@H](C)O1
remaining binding (cell-free assay, competition with immobilised ligand; 1 µM): 79%

Cn1c2c(Cl)c(Cl)ccc2c2cn[nH]c(=O)c21
ΔTm (thermal stability, DSF; 10 µM): 0.7 °C

Cc1ccc(Nc2nccc(N(C)c3ccc4c(C)n(C)nc4c3)n2)cc1S(N)(=O)=O
inhibition (enzyme activity, inhibitor; 10 µM): -24%

O=C1NC(=O)c2cc(Nc3ccc(F)cc3)c(Nc3ccc(F)cc3)cc21
remaining signal (cell-free assay; 0.5 µM): 93.7%

O=C(Nc1cnn(-c2csc(C(=O)NC3COC3)c2)c1)Nc1c(F)cccc1Cl
remaining activity (enzyme activity, inhibitor; 5 µM): 81.6%

COc1cc(-c2cc(-c3ccc(N4CCNCC4)cc3)cnc2C)cc(OC)c1OC
inhibition (enzyme activity, inhibitor; 1 µM): 4%

O=C(N[C@H]1CCCCC/C=C\C2C[C@@]2(C(=O)O)NC(=O)[C@@H]2C[C@@H](Oc3ccncc3)CN2C1=O)OC1CCCC1 (stereo partly shown)
remaining binding (binding, competition with immobilised ligand; 1 µM): 81%

Cc1cc(NC(=O)c2cccc3cc(-c4cccc5[nH]nc(N)c45)ccc23)ccc1F
activity vs control (enzyme activity, inhibitor; 0.1 µM): 116%

CC(C)(C)c1nc(-c2cccc(NS(=O)(=O)c3c(F)cccc3F)c2F)c(-c2ccnc(N)n2)s1
remaining activity (enzyme activity, inhibitor, radiometric; 1 µM): 14%

Cn1c2c(Cl)c(Cl)ccc2c2cc[nH]c(=O)c21
ΔTm (thermal stability, DSF; 10 µM): 1.3 °C

O=C(Nc1cccnn1)N1CCC(=Cc2cccc(Oc3ccc(C(F)(F)F)cn3)c2)CC1
remaining binding (cell-free assay, competition with immobilised ligand; 1 µM): 100%

Cn1c2c(Cl)c(Cl)ccc2c2cc(N)[nH]c(=O)c21
ΔTm (thermal stability, DSF; 10 µM): 0.6 °C

O=C(O)c1cc(-c2ccc(C3CCNCC3)cc2)c2ccc(-c3ccc(C(F)(F)F)cc3)cc2c1
remaining binding (cell-free assay, competition with immobilised ligand; 1 µM): 100%

Cn1c2c(c3ccc(Cl)c(Cl)c31)C(C#N)C1(CCN(C(=O)OC(C)(C)C)CC1)NC2=O (racemic)
ΔTm (thermal stability, DSF; 10 µM): 0 °C

CN(C)c1ncnc(-c2ccc3nc(Nc4cc(CN5CCN(C(=O)CC(F)(F)F)CC5)ccn4)[nH]c3c2)c1Cl
remaining binding (cell-free assay, competition with immobilised ligand; 1 µM): 90%

Cn1cncc1C1=CN(c2ncnc3[nH]cnc23)CCS1
inhibition (enzyme activity, inhibitor, radiometric; 2 µM): -15.6%
